The values below come from ChEMBL document CHEMBL4613270, “Structure-Activity Relationship Study Enables the Discovery of a Novel Berberine Analogue as the RXRα Activator to Inhibit Colon Cancer” (J Med Chem, 2020).

pIC50: −log10 of the molar value.

The subject of the test is KM12C. Nature of the test: Inhibition of cell proliferation of human KM12C cells incubated for 15 hrs by MTT assay. The format is functional, cell-based. In outline: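 Cells plated at 1×10⁴ per well, incubated overnight at 37 °C, then exposed to a concentration series for 15 h. MTT (5 mg/mL stock) added for 4 h at 37 °C. Formazan dissolved in DMSO and absorbance read at 570 nm. IC50 derived from the dose-response curve.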
One may read the pIC50 as the IC50 on a negative log10 scale, so that one unit is a factor of ten. Read a high pIC50 as a small IC50. On to `COc1cc2c(cc1OC)-c1cc3cccc(OC)c3c[n+]1CC2`, for which the pIC50 is 3.78. In turn, `COc1cc2c(cc1OC)-c1cc3ccccc3c[n+]1CC2` had a pIC50 of less than 3.22.

In turn, `COc1cc2cc3[n+](cc2cc1OC)CCc1cc2c(cc1-3)OCO2` [PSEUDOBERBERINE] gave a pIC50 of 3.33.

Turning to `COc1cccc2c[n+]3c(cc12)-c1cc2c(cc1CC3)OCO2`, the pIC50 is 3.93. The result for `COc1cc2c(cc1OC)-c1cc3ccc(OC)c(OC)c3c[n+]1CC2` [PALMATINE CHLORIDE] reads 3.41. The compound `c1ccc2c[n+]3c(cc2c1)-c1cc2c(cc1CC3)OCO2` gave a negative-log IC50 (pIC50) of 4.10.

Compound `COc1ccc2cc3[n+](cc2c1)CCc1cc2c(cc1-3)OCO2` showed a pIC50 of 4.28. The result for `COc1ccc2c(c1)CC[n+]1cc3c(OC)c(OC)ccc3cc1-2` reads 4.42; that for `COc1ccc2c(c1)CC[n+]1cc3cc(OC)c(OC)cc3cc1-2`, 4.08.

In turn, `COc1ccc2c(c1)CC[n+]1cc3ccccc3cc1-2` had a pIC50 of 3.89. In turn, `c1c2c(cc3c1OCO3)-c1cc3cc4c(cc3c[n+]1CC2)OCO4` had a pIC50 of 4.24.

For `COc1ccc2c(c1)CC[n+]1cc3cc4c(cc3cc1-2)OCO4`, the pIC50 is 4.33. As for `COc1cc2c(cc1OC)-c1cc3cc(OC)c(OC)cc3c[n+]1CC2`, the pIC50 was less than 3.22. Compound `COc1cc2c(cc1OC)-c1cc3c(OC)cccc3c[n+]1CC2` had a pIC50 of 3.57.
